Calls of active or inactive are those of the source. The calls are words filed in the database; no cut-off is given here.
Columns and labels:
[1] = molecular target: T1, Cytosolic phospholipase A2 (Homo sapiens) (UniProt P47712); assay: Inhibition of human recombinant GIVA cPLA2 using 400 uM Triton X-100/97 uM PAPC/1.8 uM 14C-labeled PAPC/3uM PIP2 substrate mixedmicelles
T1 sequence (whole entry): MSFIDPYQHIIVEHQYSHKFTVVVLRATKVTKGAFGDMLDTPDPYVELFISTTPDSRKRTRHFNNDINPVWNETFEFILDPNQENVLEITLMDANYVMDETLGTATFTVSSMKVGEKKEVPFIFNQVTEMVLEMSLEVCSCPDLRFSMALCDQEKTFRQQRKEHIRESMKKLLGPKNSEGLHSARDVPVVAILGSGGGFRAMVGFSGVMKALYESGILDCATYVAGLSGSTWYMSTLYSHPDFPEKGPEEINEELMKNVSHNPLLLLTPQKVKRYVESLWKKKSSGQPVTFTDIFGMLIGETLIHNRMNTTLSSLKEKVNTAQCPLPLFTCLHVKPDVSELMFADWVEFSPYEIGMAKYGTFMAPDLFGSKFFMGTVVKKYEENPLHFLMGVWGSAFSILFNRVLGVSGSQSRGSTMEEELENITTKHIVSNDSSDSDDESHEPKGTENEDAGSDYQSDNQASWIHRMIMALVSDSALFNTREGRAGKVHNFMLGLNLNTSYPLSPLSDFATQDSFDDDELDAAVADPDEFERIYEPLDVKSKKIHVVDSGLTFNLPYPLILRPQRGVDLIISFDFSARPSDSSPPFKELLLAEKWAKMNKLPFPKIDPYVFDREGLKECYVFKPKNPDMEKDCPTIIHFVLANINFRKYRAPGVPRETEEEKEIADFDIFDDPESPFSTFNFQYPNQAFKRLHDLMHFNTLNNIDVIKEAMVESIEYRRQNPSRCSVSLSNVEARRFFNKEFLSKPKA
Outline: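 Modified Dole assay of recombinant human GIVA cPLA2. Mixed micelles contained 400 µM Triton X-100, 97 µM PAPC, 1.8 µM 14C-PAPC and 3 µM PIP2 in 100 mM HEPES pH 7.5 with 90 µM CaCl2, 2 mM DTT and 0.1 mg/mL BSA. Percent inhibition was measured at 0.091 mole fraction inhibitor. XI(50) is the mole fraction giving 50% inhibition.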

[2] = organism: Homo sapiens; assay: Inhibition of human recombinant GV sPLA2 using 400 uM Triton X-100/98.3 uM PAPC/1.7 uM 14C-labeled PAPC substrate mixedmicelles at 1 uM
[3] = molecular target: T1, Cytosolic phospholipase A2 (Homo sapiens); assay: Inhibition of human recombinant GIVA cPLA2 at 1 uM in vitro vesicle assay
Outline: (§1)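 Recombinant human GIVA cPLA2 was preincubated with 1% DMSO ± inhibitor (80 s at 37 °C, then 10 min at 25 °C). Sonicated vesicles of 1-palmitoyl-2-[14C]arachidonyl-PC (0.2 μM) were added and incubated 1 h at 37 °C. The reaction was stopped with chloroform/methanol. Single-point tests used 1 µM inhibitor; IC50 determinations used 0-3 µM.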

[4] = system: SW982; assay: Inhibition of IL-1beta-induced arachidonic acid release in human SW982 cells using [3H]AA at 10 uM by liquid scintillation counting; type: functional; settings: for inhibition at 10 µM: SW982, 4 h
Outline: (§2)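 SW982 synovial sarcoma cells were serum-starved and labelled overnight with 3H-AA (0.4 µCi/mL) and 14C-OA (0.067 µCi/mL), then washed with PBS/fBSA. They were pretreated 1 h with inhibitor (10 µM single point, or 0-20 µM for IC50), then stimulated with IL-1β 10 ng/mL for 4 h. Released radioactivity was counted by scintillation relative to total incorporated label; DMSO served as vehicle; ≥3 independent experiments in triplicate.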

[5] = system: SW982; assay: Inhibition of IL-1beta-induced arachidonic acid release in human SW982 cells using [3H]AA by liquid scintillation counting; type: functional, cell-based; outline: as §2
[6] = system: SW982; assay: Inhibition of IL-1beta-induced oleic acid release in human SW982 cells using [3H]OA at 0 to 20 uM by liquid scintillation counting; type: functional, cell-based
[7] = molecular target: T1, Cytosolic phospholipase A2 (Homo sapiens); assay: Inhibition of human recombinant GIVA cPLA2 using 400 uM Triton X-100/97 uM PAPC/1.8 uM 14C-labeled PAPC/3uM PIP2 substrate mixedmicelles at 0.091 mole fraction
[8] = molecular target: T2, Cytosolic phospholipase A2 (Homo sapiens, UniProt P47712); assay: Inhibition of human recombinant GIVA cPLA2 in vitro vesicle assay; outline: as §1
T2 sequence (P47712 whole entry): T1 sequence (whole entry)

[9] = system: SW982; assay: Inhibition of IL-1beta-induced oleic acid release in human SW982 cells using [3H]OA at 10 uM by liquid scintillation counting; type: functional; settings: SW982, 4 h
[10] = system: Mus musculus; assay: Antiinflammatory activity in DBA/1 mouse […] model assessed as reduction in articular cavity at 7.5 mg/kg, ip treatment started on day 21 after second […] measured on day 32; type: functional, organism-based; set-up: dose 7.5 mg/kg
Outline: (§3)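 Prophylactic collagen-induced arthritis in male DBA/1 mice. Bovine type II collagen (2 mg/mL) was emulsified 1:1 in Freund's complete adjuvant and 0.1 mL injected at the tail base on day 0, with a booster on day 21. Daily ip dosing in DMSO at 2 mL/Kg began 1 h before the booster. Arthritis index was scored through day 41. Histology groups were killed at day 32 after […] of dosing; hind paws were scored blind (0-5) for infiltration, hyperplasia and damage.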

[11] = system: Mus musculus; assay: Antiinflammatory activity in DBA/1 mouse […] model assessed as reduction in peripheral tissue inflammatory cell infiltration at 7.5 mg/kg, ip treatment started on day 21 after […] measured on day 32; type: functional, organism-based; set-up: dose 7.5 mg/kg; outline: as §3
[12] = system: Mus musculus; assay: Antiinflammatory activity in DBA/1 mouse […] assessed as reduction in capillary and synovial hyperplasia at 7.5 mg/kg, ip treatment started on day 21 after […] measured on day 32; type: functional, organism-based; set-up: dose 7.5 mg/kg; outline: as §3
[13] = system: Mus musculus; assay: Reduction in PGE2 level in DBA/1 mouse plasma at 0.3 mg/kg, ip by EIA analysis relative to control; type: functional, organism-based; set-up: dose 0.3 mg/kg
Outline: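 Plasma came from collagen-induced arthritic DBA/1 mice at termination, about 5 h after the last daily ip dose. Samples were diluted 1:1000-1:6000 in EIA buffer and incubated 18 h at 4 °C in a PGE2 EIA, read at OD550. Levels are expressed relative to DMSO-vehicle arthritic mice; n=10-11 per group, ±SD.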

[14] = Homo sapiens, SW982, 4 h, read-out: IC50

| SMILES | XI50 (mole fraction) [1] | inhibition [2] | inhibition [3] | inhibition at 10 µM [4] | IC50 [5, 14] | inhibition [6] | inhibition [7] | IC50 [8] | inhibition [4] | inhibition at 10 µM [9] | inhibition [10] | inhibition [11] | inhibition [12] | inhibition [13] | IC50 ([5]; sw982) |
| --- | --- | --- | --- | --- | --- | --- | --- | --- | --- | --- | --- | --- | --- | --- | --- |
| CCCCCCCCc1ccc(OCC(=O)c2nccs2)cc1 | 0.02 | 46% | 43% | > 90% | 3.6 µM | inactive | > 90% | – | – | – | – | – | – | – | – |
| O=C(COc1ccc(F)cc1)c1nccs1 | – | 4% | 7% | – | – | – | 58% | Not Active | inactive | 25% | – | – | – | – | – |
| CN(Cc1cnc2nc(N)nc(N)c2n1)c1ccc(C(=O)N[C@@H](CCC(=O)O)C(=O)O)cc1 | – | – | – | – | – | – | – | – | – | – | inactive | inactive | inactive | Active | – |
| CCCCCCCCCCCCOCC(=O)c1nc(C(=O)OCC)cs1 | – | 48% | 21% | 9% | – | inactive | 48% | Not Active | – | – | – | – | – | – | Not Active |
| CCCCCCCCc1ccc(OCC(=O)c2nc3ccccc3s2)cc1 | 0.06 | 55% | inactive | 71% | 5.3 µM | – | > 90% | – | – | 35% | – | – | – | – | – |
| CCCCCCCCCCCCOCC(=O)c1nc(CC(=O)OCC)cs1 | – | 55% | inactive | – | – | inactive | 49% | – | inactive | – | – | – | – | – | – |
| CCCCCCCCc1ccc(OCC(=O)c2nc(CC(=O)OCC)cs2)cc1 | – | 50% | 25% | 71% | 5 µM | – | 64% | Not Active | – | 20% | – | – | – | – | – |
| O=C(COc1ccc(-c2ccccc2)cc1)c1nccs1 | – | 41% | 26% | 73% | 2.8 µM | – | 80% | Not Active | – | 25% | – | – | – | – | – |
| O=C(COc1ccccc1)c1nccs1 | – | 0% | 26% | 12% | – | – | 40% | Not Active | – | 20% | – | – | – | – | Not Active |
